Several values for one entry are separate records, joined by “and”; a condition that tells them apart may be missing. Equal entries are not always repeated.
Tested on: HEK-293T
Assay: Multiplex assay against HEK293T
Type: toxicity, cell-based
Details: human, number of replicates 2
In short: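 Live cells were stained at seeding with Hoechst33342, BioTracker Green Microtubule Cytoskeleton Dye, MitoTracker Red and Annexin V Alexa Fluor 680, then imaged on a CQ1 microscope at 37°C and 5% CO2 after compound addition. CellPathfinder machine-learning gating split cells into Hoechst high-intensity objects or normal cells. Normal cells were split into healthy, pyknosed or fragmented nuclei, and pyknosed cells into mitotic or apoptotic. Tubulin, mitochondrial-mass and membrane-permeability phenotypes are per cents of healthy-nucleus cells.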

[1] = 12 h, 1 µM, compound concentration 1 uM
[2] = 12 h, 10 µM, compound concentration 10 uM
[3] = 24 h, 1 µM, compound concentration 1 uM
[4] = 24 h, 10 µM, compound concentration 10 uM
[5] = 48 h, 1 µM, compound concentration 1 uM
[6] = 48 h, 10 µM, compound concentration 10 uM

With CC(C)(C)c1cnc(CSc2cnc(NC(=O)C3CCNCC3)s2)o1 [BMS-387032] as the molecule, how does the “Population Apoptotic (%)” value [1] read?
The value was 64% and 60%.

What about the “Population Fragmented Nuclei (%)” value [1] of the same molecule?
Its value is 3%.

And the “Population Healthy Nuclei (%)” value [1]?
The value was 69% and 77%.

And the “Population Hoechst High Intensity Objects (%)” value [1]?
Its value is 17% and 10%.

What about the “Population Membrane Permeable-Phenotype (%)” value [1] of the same molecule?
Its value is 6% and 0%.

And the “Population Mitochondria Different-Phenotype (%)” value [1]?
Its value is 54%.

And the “Population Mitotic Cells (%)” value [1]?
Its value is 35% and 40%.

What about the “Population Normal (%)” value [1] of the same molecule?
Its value is 82% and 89%.

What about the “Population Pyknosed Nuclei (%)” value [1] of the same molecule?
The value was 26% and 18%.

And the “Population Tubulin-Different-Phenotype (%)” value [1]?
Its value is 75% and 77%.

And the “Population Apoptotic (%)” value [2]?
The value was 87% and 73%.

And the “Population Fragmented Nuclei (%)” value [2]?
Its value is 6% and 3%.

And the “Population Healthy Nuclei (%)” value [2]?
The value was 77% and 90%.

And the “Population Hoechst High Intensity Objects (%)” value [2]?
Its value is 18% and 15%.

What about the “Population Membrane Permeable-Phenotype (%)” value [2] of the same molecule?
Its value is 3% and 1%.

And the “Population Mitochondria Different-Phenotype (%)” value [2]?
The value was 66% and 67%.

And the “Population Mitotic Cells (%)” value [2]?
The value was 12% and 26%.

What about the “Population Normal (%)” value [2] of the same molecule?
The value was 81% and 84%.

What about the “Population Tubulin-Different-Phenotype (%)” value [2] of the same molecule?
The value was 84% and 85%.

And the “Population Apoptotic (%)” value [3]?
Its value is 73% and 69%.

What about the “Population Fragmented Nuclei (%)” value [3] of the same molecule?
The value was 6% and 5%.

What about the “Population Healthy Nuclei (%)” value [3] of the same molecule?
The value was 70% and 72%.

And the “Population Hoechst High Intensity Objects (%)” value [3]?
Its value is 22% and 14%.

What about the “Population Membrane Permeable-Phenotype (%)” value [3] of the same molecule?
The value was 3% and 0%.

And the “Population Mitochondria Different-Phenotype (%)” value [3]?
The value was 58% and 61%.

And the “Population Mitotic Cells (%)” value [3]?
Its value is 26% and 30%.

And the “Population Normal (%)” value [3]?
The value was 77% and 85%.

And the “Population Pyknosed Nuclei (%)” value [3]?
Its value is 23% and 21%.

What about the “Population Tubulin-Different-Phenotype (%)” value [3] of the same molecule?
The value was 69% and 71%.

What about the “Population Apoptotic (%)” value [4] of the same molecule?
The value was 87% and 75%.

And the “Population Fragmented Nuclei (%)” value [4]?
The value was 9% and 5%.

And the “Population Healthy Nuclei (%)” value [4]?
The value was 73% and 85%.

And the “Population Hoechst High Intensity Objects (%)” value [4]?
Its value is 19% and 17%.

And the “Population Membrane Permeable-Phenotype (%)” value [4]?
The value was 0%.

And the “Population Mitochondria Different-Phenotype (%)” value [4]?
Its value is 80% and 78%.

And the “Population Mitotic Cells (%)” value [4]?
Its value is 12% and 25%.

What about the “Population Normal (%)” value [4] of the same molecule?
Its value is 80% and 82%.

What about the “Population Pyknosed Nuclei (%)” value [4] of the same molecule?
Its value is 16% and 9%.

What about the “Population Tubulin-Different-Phenotype (%)” value [4] of the same molecule?
Its value is 84% and 89%.

And the “Population Apoptotic (%)” value [5]?
The value was 77% and 81%.

What about the “Population Fragmented Nuclei (%)” value [5] of the same molecule?
The value was 7% and 4%.

And the “Population Healthy Nuclei (%)” value [5]?
Its value is 71% and 77%.

And the “Population Hoechst High Intensity Objects (%)” value [5]?
The value was 21% and 16%.

What about the “Population Membrane Permeable-Phenotype (%)” value [5] of the same molecule?
Its value is 1% and 0%.

And the “Population Mitochondria Different-Phenotype (%)” value [5]?
The value was 62% and 68%.

And the “Population Mitotic Cells (%)” value [5]?
Its value is 22% and 18%.

And the “Population Normal (%)” value [5]?
Its value is 78% and 83%.

And the “Population Pyknosed Nuclei (%)” value [5]?
The value was 21% and 18%.

And the “Population Tubulin-Different-Phenotype (%)” value [5]?
Its value is 64% and 65%.

And the “Population Apoptotic (%)” value [6]?
The value was 92% and 93%.

What about the “Population Fragmented Nuclei (%)” value [6] of the same molecule?
Its value is 9% and 5%.

And the “Population Healthy Nuclei (%)” value [6]?
Its value is 71% and 86%.

And the “Population Hoechst High Intensity Objects (%)” value [6]?
The value was 23% and 19%.

What about the “Population Membrane Permeable-Phenotype (%)” value [6] of the same molecule?
Its value is 2%.

And the “Population Mitochondria Different-Phenotype (%)” value [6]?
Its value is 83% and 86%.

And the “Population Mitotic Cells (%)” value [6]?
Its value is 7% and 6%.

And the “Population Normal (%)” value [6]?
Its value is 76% and 80%.

And the “Population Pyknosed Nuclei (%)” value [6]?
Its value is 18% and 8%.

What about the “Population Tubulin-Different-Phenotype (%)” value [6] of the same molecule?
Its value is 85% and 89%.
